pEC50: −log10 of the molar value.
Assays:
FM3A = experiment: Compound was tested in vitro cytotoxicity against FM3A cell; format: functional, cell-based; conditions: Mus musculus
Procedure, shortened: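 Cytotoxicity control used mouse mammary tumor FM3A cells in culture. The 50% inhibitory concentration (EC50) was determined by a previously reported protocol.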

Mus musculus [1] = experiment: Compound was tested in vitro Antimalarial activity against Plasmodium berghei in infected mice (Mus musculus) administered intraperitoneally; format: functional; conditions: ip
Procedure, shortened: (§1)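 Mice infected with P. berghei NK 65 strain, in groups of five, were dosed once daily on days 0–3 with a range of concentrations in olive oil. Dosing was intraperitoneal or oral.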

Mus musculus [2] = experiment: Compound was tested in vitro Antimalarial activity against Plasmodium berghei in infected mice (Mus musculus) administered per orally; format: functional; conditions: po; procedure, shortened: as §1
Plasmodium falciparum [3] = experiment: In vitro antimalarial activity against Plasmodium falciparum; format: functional, organism-based
Procedure, shortened: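 Tested against chloroquine-sensitive P. falciparum FCR-3 strain in culture. EC50 was determined by a previously reported protocol.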

[4] = (§2) Selectivity index was determined; format: functional
Procedure, shortened: (§3)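 Selectivity was calculated as the mean EC50 for FM3A cells divided by the mean EC50 for P. falciparum FCR-3.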

[5] = as §2; format: functional; procedure, shortened: as §3; remark: listed apart in the source
Plasmodium falciparum [6] = experiment: In vitro antimalarial activity against […]; format: functional, organism-based

Row | Structure (SMILES) | pEC50 (FM3A) | ED50 (Mus musculus [1]) | ED90 (Mus musculus [1]) | ED50 (Mus musculus [2]) | pEC50 (Plasmodium falciparum [3]) | pEC50 [4] | Selectivity [5] | pEC50 (Plasmodium falciparum [6]) | ED90 (Mus musculus [2])
1 | c1ccc(C23OOCCCOOC2C2CCC3C2)cc1 (stereo unspecified) | 4.35 | 13 mg/kg | 50 mg/kg | > 100 mg/kg | 6.72 | 3.63 | – | – | –
2 | CC1(C2OOC3C4CCC(C4)C3(c3ccccc3)OO2)CCCC1 (stereo unspecified) | 5.23 | – | – | – | 6.89 | – | 45 | – | –
3 | c1ccc(C23OOC(C4CCCCC4)OOC2C2CCC3C2)cc1 (stereo unspecified) | – | 70 mg/kg | > 100 mg/kg | – | – | – | 52 | 6.68 | –
4 | CC1(CI)CCOOC2(c3ccccc3)C3CCC(C3)C2OO1 (stereo unspecified) | 4.96 | – | – | – | 6.82 | – | 73 | – | –
5 | C[C@@H]1CC[C@H]2[C@@H](C)C(=O)O[C@@H]3O[C@@]4(C)CC[C@@H]1[C@]32OO4 [ARTEMISININ] | – | 5.4 mg/kg | 13 mg/kg | 32 mg/kg | – | – | 1000 | – | 89 mg/kg
6 | CC1(CI)CCOC2(c3ccccc3)C3CCC(C3)C2OO1 (stereo unspecified) | 4.82 | – | – | – | 8.30 | – | 3000 | – | –
7 | CC1(CI)COC2(c3ccccc3)C3CCC(C3)C2OO1 (stereo unspecified) | 4.96 | – | – | – | 6.00 | – | 11 | – | –
8 | c1ccc(C23OOC4(CCCCC4)OOC2C2CCC3C2)cc1 (stereo unspecified) [TETRACYCLOALKANES] | 4.96 | – | – | – | 6.35 | – | 24 | – | –
9 | c1ccc(C2OOC3C4CCC(C4)C3(c3ccccc3)OO2)cc1 (stereo unspecified) | 4.89 | – | – | – | 5.82 | – | 9 | – | –
10 | Fc1ccc(C2OOC3C4CCC(C4)C3(c3ccccc3)OO2)cc1 (stereo unspecified) | 4.96 | – | – | – | 6.00 | – | 11 | – | –

From ChEMBL document CHEMBL1144928, “Antimalarial activity of novel 1,2,5,6-tetraoxacycloalkanes and 1,2,5-trioxacycloalkanes” (J Med Chem, 2003)
